The text below walks through data of ChEMBL document CHEMBL2057109, “Synthesis, biological evaluation, and molecular docking studies of 2,5-substituted-1,4-benzoquinone as novel urease inhibitors” (Bioorg Med Chem, 2012).

pIC50: −log10 of the molar value. Activity calls are given as the source filed them. No cut-off for these calls is given here.

What is called pIC50 is the negative decadic logarithm of the IC50, by convention in mol/L. By inhibition is commonly meant the share of the control response that was lost under treatment.

Test [1] has as its target Urease subunit alpha/Urease subunit beta (Helicobacter pylori (strain ATCC 700392 / 26695) (Campylobacterpylori), UniProt P69996). Description: Inhibition of Helicobacter pylori urease assessed as ammonia production preincubated for 3 hrs measured by indophenol method. In short, it runs like this:
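Enzyme came from H. pylori broth cultures (2.0 × 10⁸ CFU/mL), which were pelleted at 5000 g and 4 °C, washed twice in PBS at pH 7.4, and stored at −80 °C. Urease and test compound were pre-incubated for 3 h at room temperature. Ammonia production was then quantified by the Weatherburn indophenol method.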

In test [2] the target is Urease subunit alpha/Urease subunit beta (Helicobacter pylori (strain ATCC 700392 / 26695) (Campylobacterpylori)) (UniProt P69996+P14916). Nature of the test: Inhibition of Helicobacter pylori urease assessed as ammonia production at 100 uM preincubated for 3 hrs measured by indophenol method.
Urease subunit alpha/Urease subunit beta (Helicobacter pylori (strain ATCC 700392 / 26695) (Campylobacterpylori)), sequence (P14916 whole entry, looked up): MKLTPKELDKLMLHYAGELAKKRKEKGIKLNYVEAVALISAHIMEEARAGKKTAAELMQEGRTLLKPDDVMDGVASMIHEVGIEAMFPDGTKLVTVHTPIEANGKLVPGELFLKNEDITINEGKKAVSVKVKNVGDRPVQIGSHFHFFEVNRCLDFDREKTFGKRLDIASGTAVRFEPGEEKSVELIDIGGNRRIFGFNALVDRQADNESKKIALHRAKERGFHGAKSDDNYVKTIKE
Urease subunit alpha/Urease subunit beta (Helicobacter pylori (strain ATCC 700392 / 26695) (Campylobacterpylori)), sequence (P69996 whole entry, looked up): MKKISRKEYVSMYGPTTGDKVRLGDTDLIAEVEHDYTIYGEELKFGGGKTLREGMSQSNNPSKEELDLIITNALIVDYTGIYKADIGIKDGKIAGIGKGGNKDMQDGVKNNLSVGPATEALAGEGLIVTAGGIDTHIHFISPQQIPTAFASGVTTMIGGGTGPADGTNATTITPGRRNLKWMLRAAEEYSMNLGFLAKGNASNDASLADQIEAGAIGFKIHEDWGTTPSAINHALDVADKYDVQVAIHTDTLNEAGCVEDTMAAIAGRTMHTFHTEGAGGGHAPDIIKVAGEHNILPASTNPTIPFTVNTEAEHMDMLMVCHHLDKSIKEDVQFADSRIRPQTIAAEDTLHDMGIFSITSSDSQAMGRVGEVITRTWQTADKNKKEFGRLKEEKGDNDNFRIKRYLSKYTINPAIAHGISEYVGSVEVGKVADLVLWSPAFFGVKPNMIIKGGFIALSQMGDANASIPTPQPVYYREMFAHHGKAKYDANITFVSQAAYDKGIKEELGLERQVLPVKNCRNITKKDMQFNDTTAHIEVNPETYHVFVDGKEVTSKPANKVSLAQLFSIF

Urease subunit alpha/Urease subunit beta, sequence (P69996 whole entry): as the sequence (P69996 whole entry, looked up) above
Urease subunit alpha/Urease subunit beta, sequence (P14916 whole entry, further chain): as the sequence (P14916 whole entry, looked up) above

On to `CC(=O)NO` [ACETOHYDROXAMIC ACID], for which the negative logarithm of the IC50 (pIC50) in test [1] was 4.33. For the same compound, the inhibition in test [2] was 85.2%.

With `O=C1C=C(NC2CC2)C(=O)C=C1NC1CC1`, the inhibition entry in test [2] is “inactive”.

On to `O=C1C=C(NCCN2CCOCC2)C(=O)C=C1NCCN1CCOCC1`, for which, in test [1], the pIC50 was 4.56. Besides, the inhibition in test [2] is 81.6%.

In the case of `O=C1C=C(NC2CCCC2)C(=O)C=C1NC1CCCC1`, in test [1], the pIC50 is 4.45. Also, the inhibition in test [2] was 68.8%.

As for `O=C1C=C(NC2CCCCC2)C(=O)C=C1NC1CCCCC1`, in test [1], the pIC50 was 4.38. In addition, in test [2], the inhibition amounted to 62.7%.

As for `CC(C)NC1=CC(=O)C(NC(C)C)=CC1=O`, the inhibition result in test [2] was “inactive”.

As for `O=C1C=C(NCCNc2ccccc2)C(=O)C=C1NCCNc1ccccc1`, the inhibition entry in test [2] was “inactive”.
